The source made the active and inactive calls.
Key:
Salmonella typhimurium [1] = experiment: Antimicrobial activity against Salmonella enterica serovar Typhimurium ATCC 14028 infected in mouse J774.1 cells; type: functional, organism-based; details: Salmonella enterica subsp. enterica serovar Typhimurium
Summary of the method: (§1)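 Macrophages were seeded at 5.0 × 10^5 cells/well for 12–16 h; THP-1 cells were first differentiated with 20 nM TPA for 48 h. Bacteria were subcultured 3 h in LB and added at MOI 25 for 30 min. Cells then received 100 μg/ml gentamicin for 1 h and were washed. Treatment was in medium with 10% FBS and 10 μg/ml gentamicin. Survivors were released with 0.1% Triton X-100 and counted as CFU on LB agar after 16 h at 37°C.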

Salmonella typhimurium [2] = experiment: Antimicrobial activity against Salmonella enterica serovar Typhimurium ATCC 14028 infected in mouse RAW264.7 cells assessed as inhibition of intracellular bacterial growth at 1 uM after 8 hrs; type: functional, Salmonella enterica subsp. enterica serovar Typhimurium; set-up: scale not given: the % may be the effect or the level left
Summary of the method: (§2)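 RAW264.7 cells were seeded at 5.0 × 10^5 cells/well for 12–16 h. Log-phase bacteria (1:33 subculture, 3 h in LB, 37°C) were added at MOI 25 for 30 min. Extracellular bacteria were killed with 100 μg/ml gentamicin for 1 h, then washed off. Cells were treated in medium with 10% FBS and 10 μg/ml gentamicin (DMSO 0.1% final) and lysed with 0.1% Triton X-100. CFU were counted on LB agar after 16 h at 37°C.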

[3] = target: RAC-alpha serine/threonine-protein kinase (Mus musculus) (UniProt P31750); experiment: Inhibition of Akt phosphorylation in mouse RAW264.7 cells infected with Salmonella enterica serovar Typhimurium ATCC 14028 assessed as decrease of p-308Thr-Akt level after 8 hrs by Western blotting; type: cell-based
Chain of RAC-alpha serine/threonine-protein kinase (Mus musculus) (P31750 whole entry): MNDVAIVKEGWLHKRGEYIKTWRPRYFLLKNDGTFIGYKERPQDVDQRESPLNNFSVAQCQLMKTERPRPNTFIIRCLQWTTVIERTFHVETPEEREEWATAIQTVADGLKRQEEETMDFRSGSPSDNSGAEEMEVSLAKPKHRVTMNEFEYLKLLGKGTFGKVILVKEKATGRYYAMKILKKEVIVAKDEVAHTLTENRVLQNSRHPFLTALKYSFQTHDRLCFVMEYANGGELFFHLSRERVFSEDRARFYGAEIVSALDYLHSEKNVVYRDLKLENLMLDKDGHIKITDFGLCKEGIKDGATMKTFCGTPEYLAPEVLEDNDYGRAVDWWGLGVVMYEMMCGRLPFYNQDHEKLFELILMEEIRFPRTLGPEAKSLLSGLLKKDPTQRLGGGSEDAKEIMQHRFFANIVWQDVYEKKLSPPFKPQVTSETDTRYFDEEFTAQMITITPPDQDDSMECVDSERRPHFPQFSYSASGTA
Summary of the method: (§3)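 Infected RAW264.7 cells were treated for 8 h and then lysed in M-PER on ice. Lysates (25 μg/lane) were run on SDS gels and transferred to nitrocellulose. Membranes were blocked with 3% skim milk in TBS, incubated with primary antibody for 12 h at 4°C and then HRP secondary, and detected by enhanced chemiluminescence.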

Salmonella typhimurium [4] = experiment: Antimicrobial activity against Salmonella enterica serovar Typhimurium ATCC 14028 infected in mouse RAW264.7 cells transfected with HA-tagged CA-Akt1 assessed as inhibition of intracellular bacterial survival at 1 uM after 2 hrs; type: functional, organism-based; details: Salmonella enterica subsp. enterica serovar Typhimurium; summary of the method: as §1
Salmonella typhimurium [5] = experiment: Antimicrobial activity against Salmonella enterica serovar Typhimurium ATCC 14028 infected in BALB/c mouse assessed as increase of host survival days at 2.5 mg/kg, po administered after 24 hrs of post infection qd relative to control
RAW264.7 [6] = experiment: Induction of autophagy in mouse RAW264.7 cells assessed as LC3-positive puncta with diameter greater than 1 uM in cytoplasm at 1 uM by immunofluorescence microscopic analysis; type: functional, cell-based
Summary of the method: (§4)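 RAW264.7 cells were fixed in 4% formaldehyde for 20 min at 25°C, permeabilized with 0.5% Triton X-100, and blocked overnight in 3% BSA. Staining used primary antibody (anti-LC3 for autophagosomes) for 1 h, then fluorescent secondary antibody for 1 h, with DAPI for nuclei. Slides were read by wide-field or confocal microscopy. For colocalization, only bacteria in direct contact with autophagosomes in 3-D confocal images were scored. Giant puncta were defined as ≥1 μm.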

Salmonella typhimurium [7] = experiment: Antimicrobial activity against Salmonella enterica serovar Typhimurium ATCC 14028 infected in mouse RAW264.7 cells assessed as reduction in bacterial load at 1 uM after 8 hrs by immunofluorescent staining; type: functional, Salmonella enterica subsp. enterica serovar Typhimurium; set-up: scale not given: the % may be the effect or the level left; summary of the method: as §4
Salmonella typhimurium [8] = experiment: Antimicrobial activity against Salmonella enterica serovar Typhimurium ATCC 14028 infected in mouse RAW264.7 cells assessed as reduction of bacterial survival at 1 uM after 2 hrs relative to control; type: functional, Salmonella enterica subsp. enterica serovar Typhimurium; summary of the method: as §2
Salmonella typhimurium [9] = experiment: Antimicrobial activity against Salmonella enterica serovar Typhimurium ATCC 14028 infected in mouse RAW264.7 cells assessed as inhibition of intracellular bacterial growth at 1 uM after 8 to 24 hrs in presence of gentamicin; type: functional, organism-based; details: Salmonella enterica subsp. enterica serovar Typhimurium; summary of the method: as §1
Salmonella typhimurium [10] = experiment: Antimicrobial activity against Salmonella enterica serovar Typhimurium ATCC 14028 infected in BALB/c mouse assessed as reduction of liver bacterial load at 5 mg/kg, administered intragastrically after 24 hrs of post infection qd for 4 days measured on day 5 relative to control; type: functional, Salmonella enterica subsp. enterica serovar Typhimurium; set-up: scale not given: the % may be the effect or the level left; details: route intragastric
Summary of the method: (§5)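 Female BALB/c mice, 8–10 weeks old, were infected by intragastric gavage with an overnight culture at 10^5 organisms in 0.1 ml PBS (50% lethal dose). Starting 24 h post-infection, drug in 0.5% methylcellulose–0.1% Tween 80 in water was given by gavage once daily for 4 days at 1, 2.5 or 5 mg/kg, 7–9 mice per group. On day 5 post-infection, liver and spleen were homogenized in 10 ml cold PBS and plated on LB agar to count CFU.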

[11] = target: RAC-alpha serine/threonine-protein kinase (Mus musculus) (UniProt P31750); experiment: Inhibition of Akt phosphorylation in mouse RAW264.7 cells infected with Salmonella enterica serovar Typhimurium ATCC 14028 assessed as decrease of phosphorylated GSK3-beta level at 1 uM after 8 hrs by Western blotting; type: cell-based; summary of the method: as §3
Salmonella typhimurium [12] = experiment: Antimicrobial activity against Salmonella enterica serovar Typhimurium ATCC 14028 infected in mouse RAW264.7 cells assessed as inhibition of intracellular bacterial growth at 1 uM after 4 hrs in presence of vacuolar ATPase inhibitor bafilomycin A1; type: functional, organism-based; details: Salmonella enterica subsp. enterica serovar Typhimurium; summary of the method: as §1
[13] = target: RAC-alpha serine/threonine-protein kinase (Mus musculus) (UniProt P31750); experiment: Inhibition of Akt phosphorylation in mouse RAW264.7 cells infected with Salmonella enterica serovar Typhimurium ATCC 14028 assessed as decrease of p-473Ser-Akt level after 8 hrs by Western blotting; type: cell-based; summary of the method: as §3
Salmonella typhimurium [14] = experiment: Antimicrobial activity against Salmonella enterica serovar Typhimurium ATCC 14028 infected in mouse RAW264.7 cells transfected with HA-tagged CA-Akt1 assessed as inhibition of intracellular bacterial survival at 1 uM after 8 hrs; type: functional, organism-based; details: Salmonella enterica subsp. enterica serovar Typhimurium; summary of the method: as §1
Salmonella typhimurium [15] = experiment: Antimicrobial activity against Salmonella enterica serovar Typhimurium ATCC 14028 infected in mouse RAW264.7 cells assessed as colocalization of organism with autophagosomes at 1 uM after 1 hr by immunofluorescence microscopic analysis relative to control; type: functional, Salmonella enterica subsp. enterica serovar Typhimurium; summary of the method: as §4
RAW264.7 [16] = experiment: Cytotoxicity against mouse RAW264.7 cells assessed as cell viability after 24 hrs by MTT assay; type: cell-based; details: RAW264.7, 24 h
Salmonella typhimurium [17] = experiment: Antimicrobial activity against Salmonella enterica serovar Typhimurium ATCC 14028 infected in human TPA-differentiated THP1 cells; type: functional, organism-based; details: Salmonella enterica subsp. enterica serovar Typhimurium, THP-1; summary of the method: as §1
Salmonella typhimurium [18] = experiment: Antimicrobial activity against Salmonella enterica serovar Typhimurium ATCC 14028 infected in mouse RAW264.7 cells assessed as reduction of bacterial count at 1 uM pretreated 30 mins before infection measured after 1 hr; type: functional, organism-based; details: Salmonella enterica subsp. enterica serovar Typhimurium
Summary of the method: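 Bacteria were pre-exposed to vehicle (DMSO) or 1 μM drug in culture medium for 30 min. They were then used to infect RAW264.7 cells at MOI 25 for 30 min, followed by 100 μg/ml gentamicin for 1 h and PBS washes. Intracellular bacteria were counted as CFU 1 h later after Triton X-100 lysis.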

Salmonella typhimurium [19] = experiment: Antimicrobial activity against Salmonella enterica serovar Typhimurium ATCC 14028 infected in BALB/c mouse assessed as reduction of spleen bacterial load at 2.5 mg/kg, administered intragastrically after 24 hrs of post infection qd for 4 days measured on day 5 relative to control; type: functional, Salmonella enterica subsp. enterica serovar Typhimurium; set-up: scale not given: the % may be the effect or the level left; details: route intragastric; summary of the method: as §5
Salmonella typhimurium [20] = experiment: Antimicrobial activity against Salmonella enterica serovar Typhimurium ATCC 14028 infected in BALB/c mouse assessed as reduction of spleen bacterial load at 5 mg/kg, administered intragastrically after 24 hrs of post infection qd for 4 days measured on day 5 relative to control; type: functional, Salmonella enterica subsp. enterica serovar Typhimurium; set-up: scale not given: the % may be the effect or the level left; details: route intragastric; summary of the method: as §5
Salmonella typhimurium [21] = experiment: Antimicrobial activity against Salmonella enterica serovar Typhimurium ATCC 14028 infected in BALB/c mouse assessed as reduction of liver bacterial load at 2.5 mg/kg, administered intragastrically after 24 hrs of post infection qd for 4 days measured on day 5 relative to control; type: functional, Salmonella enterica subsp. enterica serovar Typhimurium; set-up: scale not given: the % may be the effect or the level left; details: route intragastric; summary of the method: as §5
Salmonella typhimurium [22] = experiment: Antimicrobial activity against Salmonella enterica serovar Typhimurium ATCC 14028 infected in mouse RAW264.7 cells assessed as inhibition of intracellular bacterial growth at 1 uM after 4 hrs; type: functional, organism-based, Salmonella enterica subsp. enterica serovar Typhimurium; summary of the method: as §2
Salmonella typhimurium [23] = experiment: Antimicrobial activity against Salmonella enterica serovar Typhimurium ATCC 14028 infected in mouse RAW264.7 cells transfected with shRNA assessed as reduction of Atg7 expression at 1 uM after 2 hrs by immunoblotting relative to control; type: functional, Salmonella enterica subsp. enterica serovar Typhimurium; set-up: scale not given: the % may be the effect or the level left
Summary of the method: (§6)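 Beclin-1 or Atg7 shRNA plasmids, with GFP shRNA as control, were nucleofected into RAW264.7 cells (2 × 10^6 cells, 2 μg DNA). Stable clones were selected with 2 μg/ml puromycin and kept in 1 μg/ml. Knockdown was measured by immunoblotting.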

RAW264.7 [24] = experiment: Cytotoxicity against Salmonella enterica serovar Typhimurium ATCC 14028 infected in mouse RAW264.7 cells assessed as cell viability at 1 uM after 24 hrs by MTT assay; type: cell-based; details: raw264.7, 24 h
RAW264.7 [25] = experiment: Cytotoxicity against mouse RAW264.7 cells assessed as cell viability at 1 uM after 24 hrs by MTT assay; type: cell-based; details: raw264.7, 24 h
RAW264.7 [26] = experiment: Induction of autophagy in mouse RAW264.7 cells assessed as increase of LC3 punctum formation at 1 uM by immunofluorescence microscopic analysis; type: functional, cell-based; summary of the method: as §4
Salmonella typhimurium [27] = experiment: Antimicrobial activity against Salmonella enterica serovar Typhimurium ATCC 14028 at 1 to 5 uM after 480 mins; type: functional, organism-based; details: Salmonella enterica subsp. enterica serovar Typhimurium
Salmonella typhimurium [28] = experiment: Antimicrobial activity against Salmonella enterica serovar Typhimurium ATCC 14028 infected in mouse RAW264.7 cells assessed as inhibition of intracellular bacterial growth after 8 hrs; type: functional, organism-based, Salmonella enterica subsp. enterica serovar Typhimurium; details: ATCC 14028, RAW264.7, 8 h; summary of the method: as §2
Salmonella typhimurium [29] = experiment: Antimicrobial activity against Salmonella enterica serovar Typhimurium ATCC 14028 infected in mouse RAW264.7 cells transfected with shRNA assessed as reduction of Beclin-1 expression at 1 uM after 2 hrs by immunoblotting relative to control; type: functional, Salmonella enterica subsp. enterica serovar Typhimurium; set-up: scale not given: the % may be the effect or the level left; summary of the method: as §6

## NCC(=O)Nc1ccc(-n2nc(C(F)(F)F)cc2-c2ccc3c(ccc4ccccc43)c2)cc1 [AR-12]
Salmonella typhimurium [1]
  Activity: Active
Salmonella typhimurium [2]
  Activity: 90%
[3]
  inhibition: Dose-dependent effect
Salmonella typhimurium [4]
  Activity: Active
Salmonella typhimurium [5]
  Survival: 8.1 days
RAW264.7 [6]
  Activity: Active
Salmonella typhimurium [7]
  Activity: 82%
Salmonella typhimurium [8]
  Activity: 25%
Salmonella typhimurium [9]
  Activity: Active
Salmonella typhimurium [10]
  Activity: 96%
[11]
  inhibition: Active
Salmonella typhimurium [12]
  Activity: Active
[13]
  inhibition: Dose-dependent effect
Salmonella typhimurium [14]
  Activity: inactive
Salmonella typhimurium [15]
  Activity: 21.2%
RAW264.7 [16]
  IC50: > 10000 nM
Salmonella typhimurium [17]
  Activity: Active
Salmonella typhimurium [18]
  Activity: inactive
Salmonella typhimurium [19]
  Activity: 98%
Salmonella typhimurium [20]
  Activity: 90%
Salmonella typhimurium [21]
  Activity: 99%
Salmonella typhimurium [22]
  Activity: Active
Salmonella typhimurium [23]
  Activity: 43%
RAW264.7 [24]
  Activity: Non-toxic
RAW264.7 [25]
  Activity: Non-toxic
RAW264.7 [26]
  Activity: Active
Salmonella typhimurium [27]
  Activity: inactive
Salmonella typhimurium [28]
  IC50: 200 nM
Salmonella typhimurium [29]
  Activity: 83%

Source: ChEMBL document CHEMBL1649299, “Eradication of intracellular Salmonella enterica serovar Typhimurium with a small-molecule, host cell-directed agent” (Antimicrob Agents Chemother, 2009)
